Usually GI50 stands for the concentration at which growth is held to half of that of the control. Broadly, the pIC50 is −log10 of the IC50, conventionally taken in molar units.

pIC50: −log10 of the molar value. Bounds are passed on as bounds.

Drawing on ChEMBL document CHEMBL3877303 (J Med Chem, 2017), this text covers GI50 and IC50 for 28 compounds.

Data set [1] can be described thus: Growth inhibition of mouse BAF3 cells measured after 72 hrs by CellTiter-Glo or CCK8 assay. In kind it is cell-based. The essentials: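 Cells at 1 to 2.5×10^4 cells/mL were incubated with a range of compound concentrations for 72 h. Viability was read by CellTiter-Glo luminescence or CCK-8 absorbance (450/655 nm) and normalized to DMSO control. GI50 came from curve fitting, with triplicate testing.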
For orientation: Cellular ATP, detected with luciferase, serves as a proxy for viable cell number.

For data set [2], the target named is BCR/ABL p210 fusion protein (Homo sapiens, UniProt A1Z199). Kind of data set: Inhibition of human BCR/ABL p210 fusion protein expressed in BAF3 cells assessed as growth inhibition measured after 72 hrs by CellTiter-Glo or CCK8 assay. The class given is cell-based. The essentials:
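Seeded at 1 to 2.5×10^4 cells/mL with various compound concentrations, 72 h. Viability read by CellTiter-Glo luminescence or CCK-8 absorbance (450/655 nm), normalized to DMSO control, GI50 from curve fit, triplicate testing.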

In data set [3] the target is T1, Mast/stem cell growth factor receptor Kit (Homo sapiens, UniProt P10721). The following applies: BaF3.
Data set [4] concerns the target T1, Mast/stem cell growth factor receptor Kit. Kind of data set: Inhibition of recombinant C-terminal polyhistidine-tagged human c-KIT expressed in mammalian expression system using Tyr 06 peptide as substrate measured after 1hr by FRET based Z'Lyte assay.

T1 sequence (P10721 whole entry): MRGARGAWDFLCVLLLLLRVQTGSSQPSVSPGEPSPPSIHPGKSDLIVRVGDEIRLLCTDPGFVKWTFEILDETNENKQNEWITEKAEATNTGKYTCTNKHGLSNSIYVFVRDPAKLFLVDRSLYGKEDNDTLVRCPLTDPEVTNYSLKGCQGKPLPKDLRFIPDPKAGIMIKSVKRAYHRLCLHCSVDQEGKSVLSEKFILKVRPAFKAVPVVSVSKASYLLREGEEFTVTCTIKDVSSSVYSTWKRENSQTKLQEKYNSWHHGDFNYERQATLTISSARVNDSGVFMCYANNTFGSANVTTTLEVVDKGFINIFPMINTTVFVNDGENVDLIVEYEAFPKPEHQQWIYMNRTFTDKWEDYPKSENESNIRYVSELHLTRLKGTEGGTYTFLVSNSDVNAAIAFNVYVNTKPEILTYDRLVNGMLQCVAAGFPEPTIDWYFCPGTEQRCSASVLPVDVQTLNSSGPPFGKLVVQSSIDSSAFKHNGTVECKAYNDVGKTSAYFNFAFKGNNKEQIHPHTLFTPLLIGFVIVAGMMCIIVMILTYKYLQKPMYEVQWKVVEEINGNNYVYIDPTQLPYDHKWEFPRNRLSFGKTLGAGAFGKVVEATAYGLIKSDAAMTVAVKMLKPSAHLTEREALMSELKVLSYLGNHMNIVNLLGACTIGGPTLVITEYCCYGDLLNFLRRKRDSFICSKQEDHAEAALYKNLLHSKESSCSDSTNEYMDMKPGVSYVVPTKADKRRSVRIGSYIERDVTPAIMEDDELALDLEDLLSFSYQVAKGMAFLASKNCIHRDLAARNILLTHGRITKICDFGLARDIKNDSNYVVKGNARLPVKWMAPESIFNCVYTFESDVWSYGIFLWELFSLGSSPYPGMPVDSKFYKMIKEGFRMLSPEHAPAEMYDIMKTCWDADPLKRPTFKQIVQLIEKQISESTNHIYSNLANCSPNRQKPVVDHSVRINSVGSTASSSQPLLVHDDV
BCR/ABL p210 fusion protein, sequence (A1Z199 1-97): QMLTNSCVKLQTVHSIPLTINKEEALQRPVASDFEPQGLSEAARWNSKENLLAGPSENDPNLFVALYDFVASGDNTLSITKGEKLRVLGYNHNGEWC

`Cc1ccc(NC(=O)c2ccc(CN3CCN(C)CC3)c(C(F)(F)F)c2)cc1OC1CCN(C(=O)c2ccc(=O)[nH]c2)CC1` gave a concentration for 50% growth inhibition (GI50) at 72 h in data set [1] greater than 10000 nM. In addition, the GI50 in data set [2] stood at 1970 nM; in data set [3], 1600 nM.
For `Cc1ccc(NC(=O)c2ccc(CN3CCN(C)CC3)c(C(F)(F)F)c2)cc1OC1CCN(C(=O)c2cccnc2C)CC1`, in data set [1], halving of growth (GI50 at 72 h) required 540 nM. In addition, the 50% growth inhibitory concentration (GI50) in data set [2] amounted to 2210 nM; in data set [3] it was 370 nM.
Taken in the same sequence, the figures for `CN1CCN(Cc2ccc(C(=O)Nc3ccc(Cl)c(OC4CCN(C(=O)c5cccnc5)CC4)c3)cc2C(F)(F)F)CC1` were greater than 10000 nM, 253 nM and 340 nM.
For `Cc1ccc(NC(=O)c2ccc(CN3CCN(C)CC3)c(C(F)(F)F)c2)cc1OC1CCN(C(=O)c2cccnc2)CC1` the same measures were greater than 10000 nM, 164 nM and 220 nM.
`Cc1ccc(NC(=O)c2ccc(CN3CCN(C)CC3)c(C(F)(F)F)c2)cc1OC1CCN(S(=O)(=O)c2ccccc2)CC1` yielded a GI50 at 72 h in data set [1] of 5100 nM. The GI50 in data set [2] was 4770 nM; in data set [3] it was 600 nM.
Take `Cc1ccc(NC(=O)c2ccc(CN3CCN(C)CC3)c(C(F)(F)F)c2)cc1OC1CCN(C(=O)c2ccccc2)CC1`: the 50% growth inhibitory concentration (GI50) at 72 h in data set [1] worked out at 4730 nM. Besides, the GI50 in data set [2] stood at 635 nM; in data set [3], 550 nM.
Take `Cc1ccc(NC(=O)c2ccc(CN3CCN(C)CC3)c(C(F)(F)F)c2)cc1OC1CCN(C(=O)c2cccnc2F)CC1`: in data set [1], the GI50 at 72 h was 1520 nM. In addition, the GI50 amounted to 2000 nM in data set [2] and 63 nM in data set [3].
Turning to `Cc1ccc(NC(=O)c2ccc(CN3CCN(C)CC3)c(C(F)(F)F)c2)cc1OC1CCN(C(=O)c2cnccc2C)CC1`, the pIC50 in data set [4] is 6.47. The compound further gave a concentration for 50% growth inhibition (GI50) at 72 h in data set [1] of 2680 nM. The values for the concentration for 50% growth inhibition (GI50) in data set [2] and in data set [3] were 203 nM and 210 nM, respectively.
As for `Cc1ccc(NC(=O)c2ccc(CN3CCN(C)CC3)c(C(F)(F)F)c2)cc1OCC1CN(C(=O)c2cccnc2)C1`, the concentration for 50% growth inhibition (GI50) at 72 h in data set [1] was found to be 1070 nM. The GI50 stood at 5400 nM in data set [2] and 2860 nM in data set [3].
For the compound `Cc1ccc(NC(=O)c2ccc(CN3CCN(C)CC3)c(C(F)(F)F)c2)cc1OC1CCN(C(=O)c2cncc(Cl)c2)CC1`, in data set [1], the GI50 at 72 h is 2870 nM. Besides, the values for the GI50 in data set [2] and in data set [3] were 219 nM and 37 nM, respectively.
In data set [1], `Cc1ccc(NC(=O)c2ccc(CN3CCN(C)CC3)c(C(F)(F)F)c2)cc1OC1CCN(C(=O)c2cnc3ccccc3c2)CC1` gave a concentration for 50% growth inhibition (GI50) at 72 h of 1300 nM. The 50% growth inhibitory concentration (GI50) in data set [2] stood at 86 nM; in data set [3] it was 320 nM.
Compound `Cc1ccc(NC(=O)c2ccc(CN3CCN(C)CC3)c(C(F)(F)F)c2)cc1OC1CCN(C(=O)c2cccnc2Cl)CC1` displayed a GI50 at 72 h in data set [1] of 2720 nM. For the same compound, the values for the GI50 in data set [2] and in data set [3] were 2760 nM and 62 nM, respectively.
For `Cc1ccc(NC(=O)c2ccc(CN3CCN(C)CC3)c(C(F)(F)F)c2)cc1OC1CCN(C(=O)c2ccsc2)CC1` the same measures were 1480 nM, 135 nM and 26 nM.
Turning to `Cc1ccc(NC(=O)c2ccc(CN3CCN(C)CC3)c(C(F)(F)F)c2)cc1OC1CCN(C(=O)c2cnc(N)nc2)CC1`, the concentration for 50% growth inhibition (GI50) at 72 h in data set [1] was greater than 10000 nM. Besides, the values for the GI50 in data set [2] and in data set [3] were 168 nM and 200 nM, respectively.
As to `Cc1ccc(NC(=O)c2ccc(CN3CCN(C)CC3)c(C(F)(F)F)c2)cc1OC1CCN(c2ncccn2)CC1`, the concentration for 50% growth inhibition (GI50) at 72 h in data set [1] is 8100 nM. The GI50 was 3220 nM in data set [2] and 2500 nM in data set [3].
Take `Cc1cncc(C(=O)N2CCC(Oc3cc(NC(=O)c4ccc(CN5CCN(C)CC5)c(C(F)(F)F)c4)ccc3C)CC2)c1`: in data set [4], the pIC50 is 6.67. This compound showed a GI50 at 72 h in data set [1] of 800 nM. In addition, the concentration for 50% growth inhibition (GI50) in data set [2] is 79 nM; in data set [3] it was 28 nM.
`COc1cc2ncnc(N3CCC(Oc4cc(NC(=O)c5ccc(CN6CCN(C)CC6)c(C(F)(F)F)c5)ccc4C)CC3)c2cc1OC`: the 50% growth inhibitory concentration (GI50) at 72 h in data set [1] was determined as 1200 nM. The concentration for 50% growth inhibition (GI50) in data set [2] stood at 773 nM; in data set [3], 190 nM.
In turn, `Cc1ccc(NC(=O)c2ccc(CN3CCN(C)CC3)c(C(F)(F)F)c2)cc1OC1CCN(C(=O)Cc2cccnc2)CC1` had a concentration for 50% growth inhibition (GI50) at 72 h in data set [1] of 6490 nM. Further, the results for the concentration for 50% growth inhibition (GI50) in data set [2] and in data set [3] were 5520 nM and 780 nM, respectively.
As for `CCC(=O)N1CCC(Oc2cc(NC(=O)c3ccc(CN4CCN(C)CC4)c(C(F)(F)F)c3)ccc2C)CC1`, the GI50 at 72 h in data set [1] was greater than 10000 nM. Besides, the GI50 came to 998 nM in data set [2] and 300 nM in data set [3].
In the case of `Cc1ccc(NC(=O)c2ccc(CN3CCN(C)CC3)c(C(F)(F)F)c2)cc1OC1CCN(C(=O)c2ccccn2)CC1`, the pIC50 in data set [4] is 6.19. Also, in data set [1], the GI50 at 72 h was greater than 10000 nM. Besides, the GI50 in data set [2] was 72 nM; in data set [3], 200 nM.
`C=CC(=O)N1CCC(Oc2cc(NC(=O)c3ccc(CN4CCN(C)CC4)c(C(F)(F)F)c3)ccc2C)CC1`: in data set [1], the GI50 at 72 h is greater than 10000 nM. Besides, the concentration for 50% growth inhibition (GI50) in data set [2] is 427 nM.
On to `Cc1ccc(NC(=O)c2ccc(CN3CCN(C)CC3)c(C(F)(F)F)c2)cc1OCCNC(=O)c1cccnc1`, for which the 50% growth inhibitory concentration (GI50) at 72 h in data set [1] is greater than 10000 nM. In addition, the GI50 in data set [2] came out at 1550 nM; in data set [3], 3300 nM.
For the compound `Cc1ccc(NC(=O)c2ccc(CN3CCN(C)CC3)cc2)cc1OC1CCN(C(=O)c2cccnc2)CC1`, the GI50 at 72 h in data set [1] is greater than 10000 nM. Moreover, the GI50 was 8780 nM in data set [2] and greater than 5000 nM in data set [3].
In turn, `COc1ccc(NC(=O)c2ccc(CN3CCN(C)CC3)c(C(F)(F)F)c2)cc1OC1CCN(C(=O)c2cccnc2)CC1` came in with a 50% growth inhibitory concentration (GI50) at 72 h in data set [1] greater than 10000 nM. Moreover, the GI50 in data set [2] was 8410 nM; in data set [3] it was greater than 10000 nM.
The compound `Cc1ccc(NC(=O)c2ccc(CN3CCN(C)CC3)c(C(F)(F)F)c2)cc1OC1CCN(C(=O)c2ccoc2)CC1` returned a concentration for 50% growth inhibition (GI50) at 72 h in data set [1] greater than 10000 nM. The values for the concentration for 50% growth inhibition (GI50) in data set [2] and in data set [3] were 153 nM and 270 nM, respectively.
In data set [1], `Cc1ccc(NC(=O)c2ccc(CN3CCN(C)CC3)c(C(F)(F)F)c2)cc1OCC1CCN(C(=O)c2cccnc2)C1` (configuration not stated) registered a GI50 at 72 h of 3980 nM. The values for the 50% growth inhibitory concentration (GI50) in data set [2] and in data set [3] were 4940 nM and 3820 nM, respectively.
In the case of `Cc1ccc(NC(=O)c2ccc(CN3CCN(C)CC3)c(C(F)(F)F)c2)cc1OC1CCN(C(=O)c2ccncc2)CC1`, in data set [4], the pIC50 was 6.59. The compound also registered a concentration for 50% growth inhibition (GI50) at 72 h in data set [1] greater than 10000 nM. The figures for the GI50 in data set [2] and in data set [3] were 88 nM and 170 nM, respectively.
The compound `Cc1ccc(NC(=O)c2ccc(CN3CCN(C)CC3)c(C(F)(F)F)c2)cc1OC1CCN(C(=O)CN(C)C)CC1` showed a GI50 at 72 h in data set [1] greater than 10000 nM. In addition, the GI50 in data set [2] amounted to 3070 nM; in data set [3], 1630 nM.
